Measured values taken from ChEMBL document CHEMBL1141134, “Scaffold hopping with molecular field points: identification of a cholecystokinin-2 (CCK2) receptor pharmacophore and its use in the design of a prototypical series of pyrrole- and imidazole-based CCK2 antagonists” (J Med Chem, 2005).

Experiments:
[1] = Percent material excreted unchanged was detected in the bile by i.v. administration (10 uM/Kg) to anesthetized rat; type: ADME; settings: iv, read-out: Activity
Summary of the method: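 Anesthetized rats dosed iv bolus at 10 μmol/kg; bile duct cannulated, bile collected in 15 min intervals over 150 min total; unchanged compound measured by HPLC, reported as percent excreted.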

[2] = Log D value was measured in octanol/buffer (pH 7.5); type: physicochemical
Summary of the method: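 Partition between octanol and buffer at pH 7.5.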

[3] = target: T1, Gastrin/cholecystokinin type B receptor (Mus musculus, UniProt P56481); assay: Inhibition of 20 pM [125I]BH-CCK-8S binding to mouse cortical membrane Cholecystokinin 2 receptor
T1 sequence (P56481 whole entry): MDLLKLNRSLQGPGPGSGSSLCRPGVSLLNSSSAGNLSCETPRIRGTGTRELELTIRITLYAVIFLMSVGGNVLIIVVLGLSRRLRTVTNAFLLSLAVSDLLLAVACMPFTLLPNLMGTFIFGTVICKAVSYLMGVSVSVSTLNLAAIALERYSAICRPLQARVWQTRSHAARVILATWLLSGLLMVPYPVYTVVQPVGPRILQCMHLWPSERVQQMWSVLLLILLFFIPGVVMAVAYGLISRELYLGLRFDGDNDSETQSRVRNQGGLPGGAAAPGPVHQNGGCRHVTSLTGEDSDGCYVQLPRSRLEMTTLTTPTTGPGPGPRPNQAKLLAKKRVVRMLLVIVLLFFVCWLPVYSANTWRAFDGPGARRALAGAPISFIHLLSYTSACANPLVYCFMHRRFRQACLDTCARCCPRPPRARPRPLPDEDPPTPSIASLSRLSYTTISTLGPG
Summary of the method: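 Competition binding in mouse cortical membrane homogenates against 20 pM [125I]BH-CCK-8S tracer; pKi ± SEM from at least three separate experiments.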

[4] = target: T2, Cholecystokinin receptor type A (Cavia porcellus, UniProt Q63931); assay: Inhibition of 20 pM [125I]BH-CCK-8S binding to guinea pig pancreas membrane Cholecystokinin 1 receptor
T2 sequence (Q63931 whole entry): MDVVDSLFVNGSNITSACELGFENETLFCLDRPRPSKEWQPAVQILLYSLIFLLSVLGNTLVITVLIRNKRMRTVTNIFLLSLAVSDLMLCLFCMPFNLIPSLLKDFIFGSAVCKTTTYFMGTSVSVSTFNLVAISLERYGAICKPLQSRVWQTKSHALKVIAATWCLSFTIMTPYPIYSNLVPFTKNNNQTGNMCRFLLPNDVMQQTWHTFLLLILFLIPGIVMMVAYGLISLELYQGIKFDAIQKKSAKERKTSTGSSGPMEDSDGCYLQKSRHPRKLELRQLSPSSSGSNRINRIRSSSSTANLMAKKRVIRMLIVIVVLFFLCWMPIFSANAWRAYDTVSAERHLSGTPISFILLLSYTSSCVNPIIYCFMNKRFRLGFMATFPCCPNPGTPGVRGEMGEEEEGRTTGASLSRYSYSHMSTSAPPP
Summary of the method: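 Competition binding in guinea pig pancreas cell homogenates against 20 pM [125I]BH-CCK-8S; pKi ± SEM derived from at least three separate experiments.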

[5] = Percent material excreted unchanged was detected in the bile by i.v. administration (1 or 10 uM/Kg) to anesthetized rat; type: ADME; settings: iv, read-out: Activity
Summary of the method: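 Anesthetized rats, iv bolus at 1 or 10 μmol/kg; bile duct cannulated, bile collected in 15 min intervals over 150 min total; unchanged compound in bile quantified by HPLC, expressed as percent of dose. Compounds given as bis(N-methyl-D-glucamine) salts.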

[6] = target: T3, Gastrin/cholecystokinin type B receptor (Mus musculus) (UniProt P56481); assay: Loss of Cholecystokinin 2 receptor activity relative to parent compound; type: functional
T3 sequence (whole entry): T1 sequence (P56481 whole entry)

Row | Structure (SMILES) | dose excreted [1] [%] | logD [2] | Ki [3] [nM] | Ki [4] [nM] | dose excreted [5] [%] | Activity [6]
1 | CNC[C@H](O)[C@@H](O)[C@H](O)[C@H](O)CO.O=C(O)c1cccc(NC(=O)c2cc(-c3ccc4ccccc4c3)[nH]c2CC2CCCCCC2)c1 | 6 | 2.9 | 1260 | 3980 |  | 
2 | CNC[C@H](O)[C@@H](O)[C@H](O)[C@H](O)CO.O=C(O)c1cc(NC(=O)c2cc(-c3ccc4ccccc4c3)[nH]c2CC2CCCCCC2)cc(C(=O)O)c1 | 59 | 1.4 | 200 | 2510 |  | 
3 | CNC[C@H](O)[C@@H](O)[C@H](O)[C@H](O)CO.O=C(Nc1cc(CO)cc(CO)c1)c1[nH]c(-c2ccc3ccccc3c2)nc1CC1CCCCCC1 | 1 | > 4 | 3980 | 3160 |  | 
4 | O=C(O)CCNC(=O)c1cc(-c2ccccc2)[nH]c1CC12CC3CC(CC(C3)C1)C2 |  |  | 3160 | 10000 |  | 
5 | O=C(O)c1cc(NC(=O)c2cc(-c3ccccc3)[nH]c2CC23CC4CC(CC(C4)C2)C3)cc(C(=O)O)c1 |  |  | 126 | 7940 |  | 
6 | CNC[C@H](O)[C@@H](O)[C@H](O)[C@H](O)CO.O=C(NCC12CC3CC(CC(C3)C1)C2)c1cc2nc[nH]c2cc1C(=O)N[C@@H](Cc1ccccc1)C(=O)Nc1cc(CO)cc(CO)c1 |  | 3.7 |  | 3980 | 22 | 
7 | O=C(O)c1cc(NC(=O)c2cc(-c3ccccc3)[nH]c2CC2CCCCCC2)cc(C(=O)O)c1 |  |  | 251 | 7940 |  | 
8 | CNC[C@H](O)[C@@H](O)[C@H](O)[C@H](O)CO.O=C(O)c1cccc(NC(=O)[C@H](Cc2ccccc2)NC(=O)c2cc3[nH]cnc3cc2C(=O)NCC23CC4CC(CC(C4)C2)C3)c1 |  | 1.1 | 398 | 5010 | 39 | 
9 | O=C(O)c1cc(NC(=O)[C@H](Cc2ccccc2)NC(=O)c2ccccc2C(=O)NCC23CC4CC(CC(C4)C2)C3)cc(C(=O)O)c1 |  |  | 31.6 |  |  | 
10 | O=C(O)c1cc(NC(=O)[C@H](Cc2ccccc2)NC(=O)c2cc3cc[nH]c3cc2C(=O)NCC23CC4CC(CC(C4)C2)C3)cc(C(=O)O)c1 |  |  | 1 | 3980 |  | 
11 | CN(C(=O)[C@H](Cc1ccccc1)NC(=O)c1cc2[nH]cnc2cc1C(=O)NCC12CC3CC(CC(C3)C1)C2)c1cc(C(=O)O)cc(C(=O)O)c1 |  |  |  | 3980 |  | 2
12 | O=C(O)c1cc(NC(=O)c2[nH]c(-c3ccccc3)nc2CC23CC4CC(CC(C4)C2)C3)cc(C(=O)O)c1 |  |  | 158 | 3160 |  | 
13 | O=C(O)c1cc(NC(=O)c2[nH]c(-c3ccc4[nH]ccc4c3)nc2CC2CCCCCC2)cc(C(=O)O)c1 |  |  | 1000 | 5010 |  | 
14 | CNC[C@H](O)[C@@H](O)[C@H](O)[C@H](O)CO.O=C(O)c1cccc(NC(=O)c2[nH]c(-c3ccc4ccccc4c3)nc2CC2CCCCCC2)c1 | 5 | 2.8 | 794 |  |  | 
15 | O=C(O)c1cc(NC(=O)c2cc(-c3ccccc3)[nH]c2CCC23CC4CC(CC(C4)C2)C3)cc(C(=O)O)c1 |  |  | 200 | 5010 |  | 
16 | O=C(O)c1cc(NC(=O)c2[nH]c(-c3ccccc3)nc2CCC23CC4CC(CC(C4)C2)C3)cc(C(=O)O)c1 |  |  | 631 | 6310 |  | 
17 | CN(C(=O)c1cc2[nH]cnc2cc1C(=O)NCC12CC3CC(CC(C3)C1)C2)[C@@H](Cc1ccccc1)C(=O)Nc1cc(C(=O)O)cc(C(=O)O)c1 |  |  | 25.1 |  |  | 0.7
18 | CNC[C@H](O)[C@@H](O)[C@H](O)[C@H](O)CO.O=C(O)c1cc(NC(=O)[C@H](Cc2ccccc2)NC(=O)c2cc3[nH]cnc3cc2C(=O)NCC23CC4CC(CC(C4)C2)C3)cc(C(=O)O)c1 |  | -2.3 | 5.01 | 1580 | 45 | 
19 | CNC[C@H](O)[C@@H](O)[C@H](O)[C@H](O)CO.O=C(O)c1cc(NC(=O)c2[nH]c(-c3ccc4ccccc4c3)nc2CC2CCCCCC2)cc(C(=O)O)c1 | 53 | 0.7 |  | 3160 |  | 
20 | O=C(O)c1cc(NC(=O)[C@H](Cc2ccccc2)NC(=O)C2C3c4ccccc4C(c4ccccc43)C2C(=O)NCC23CC4CC(CC(C4)C2)C3)cc(C(=O)O)c1 (some centres not stated) |  |  |  | 2000 |  | 
21 | O=C(O)c1cc(NC(=O)c2[nH]c(-c3ccccc3)nc2CC2CCCCCC2)cc(C(=O)O)c1 |  |  |  | 7940 |  | 
